# According to ChEMBL document CHEMBL1154279, “Cytotoxic compounds from the stems of Cinnamomum tenuifolium” (J Nat Prod, 2009):
# Tests used:
# [1] = test system: LNCaP; assay: Cytotoxicity against human LNCAP cells after 72 hrs by XTT assay; type: functional, cell-based; details: 24 h, in the assay text read “after 24 hrs” for “after 72 hrs”
# Outline: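 Prostate cancer cells in RPMI-1640 with 10% FBS, 37 °C, 5% CO2, grown to 70–80% confluence and treated at 0.1–100 µM for 24, 48 and 72 h. XTT labeling for 4 h at 37 °C, absorbance 450 nm (reference 650 nm) against control wells. IC50 derived from the mean of eight wells; taxol and cisplatin served as positive controls.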
# [2] = test system: DU-145; assay: Cytotoxicity against human DU145 cells after 72 hrs by XTT assay; type: functional, cell-based; details: DU-145, 24 h, in the assay text read “after 24 hrs” for “after 72 hrs”
smiles,measurement,setting,value
COc1ccc2c(c1)CC=C(CO)c1cc3c(cc1-2)OCO3 [TENUIFOLIN],IC50,[1],223 µM
same,IC50,[2],> 500 µM
